The record followed here is ChEMBL document CHEMBL3352332, “Synthesis and SAR study of novel anticancer and antimicrobial naphthoquinone amide derivatives” (Bioorg Med Chem Lett, 2014).

One test has as its system HeLa. In words: Cytotoxicity against human HeLa cells assessed as reduction in cell viability after 48 hrs by MTT assay. It counts as functional, cell-based.
Another test relates to SAS. Put plainly: Cytotoxicity against human SAS cells assessed as reduction in cell viability after 48 hrs by MTT assay. It counts as functional, cell-based. Background: Tetrazolium assays rely on reduction of a dye to a coloured formazan, in cell work by metabolically active cells.
Test [1] deals with Staphylococcus aureus. Put plainly: Antibacterial activity against methicillin-resistant Staphylococcus aureus at 100 ug/well after 24 hrs by well diffusion assay. Conditions: for zone of inhibition at 100 µg/disc: read-out: DIZ. The class given is functional. The gist of the method: (§1)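 Agar well diffusion on Mueller Hinton agar: 17 h cultures swabbed over the surface, wells cut with a cork borer after 10 min. Each well loaded with 10 µl of a 10 mg/mL DMSO stock (100 µg/well), with a DMSO control well. Plates incubated at 37 °C for 24 h. Zone of inhibition diameter measured in mm.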

Another test concerns Pseudomonas aeruginosa. In words: Antibacterial activity against Pseudomonas aeruginosa MTCC 201 at 100 ug/well after 24 hrs by well diffusion assay. The class given is functional. The gist of the method: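 17 h bacterial cultures swabbed onto Mueller Hinton agar; after 10 min wells were cut with a cork borer and loaded with compound from a 10 mg/mL stock, with a DMSO control. Plates were held at 37 °C for 24 h, and susceptibility was read as the diameter of the zone of inhibition in mm.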
(In general: Agar diffusion results depend on both activity and mobility in agar.)

In test [2] the test system is Candida albicans. Put plainly: Antifungal activity against fluconazole-resistant Candida albicans at 100 ug/well after 24 hrs by well diffusion assay. The class given is functional. Conditions: for zone of inhibition at 100 µg/disc: read-out: DIZ. In a few lines: as §1
In test [3] the test system is Staphylococcus aureus. In words: Antibacterial activity against methicillin-resistant Staphylococcus aureus by NCCLS method. It counts as functional.
For test [4], the system named is Candida albicans. Put plainly: Antifungal activity against fluconazole-resistant Candida albicans by NCCLS method. The class given is functional.

Converted amounts (≈) assume the structure as drawn. The source made the active and inactive calls. The rule behind the calls is not given here.

On to `O=C1C=C(O)C(=O)c2ccccc21` [LAWSONE], for which the IC50 with HeLa and in the test with SAS was more than 100 µM in each case. Also, the figures for the zone of inhibition at 100 µg/disc in the test with Staphylococcus aureus [1] and in the test with Candida albicans [2] were 12 mm and 14 mm, respectively. Besides, the “diameter of the inhibition zone (DIZ)” value with Pseudomonas aeruginosa is “inactive”. Moreover, the MIC against Staphylococcus aureus [3] came out at 125 µg/mL (≈ 718 µM); against Candida albicans [4], 250 µg/mL (≈ 1440 µM).
On to `CC1=CC(=O)c2ccccc2C1=O` [MENADIONE], for which the results for the IC50 in the test on HeLa and with SAS were 18 µM and 14 µM, respectively. For the same molecule, the zone of inhibition at 100 µg/disc in the test on Staphylococcus aureus [1] and in the test with Candida albicans [2] was 11 mm each time. Moreover, the “diameter of the inhibition zone (DIZ)” value in the test with Pseudomonas aeruginosa is “inactive”. Further, the MIC against Staphylococcus aureus [3] and against Candida albicans [4] was 15.6 µg/mL (≈ 90.6 µM) throughout.
For `COC(=O)CCCNC(=O)CSC1=CC(=O)c2cccc(OC)c2C1=O`, the zone of inhibition at 100 µg/disc in the test with Staphylococcus aureus [1] was determined as 12 mm. The “diameter of the inhibition zone (DIZ)” value with Pseudomonas aeruginosa and in the test on Candida albicans [2] was “inactive” throughout.
For the molecule `CC[C@H](C)[C@H](NC(=O)CSC1=C(C)C(=O)c2ccccc2C1=O)C(=O)OC`, the zone of inhibition at 100 µg/disc with Staphylococcus aureus [1] amounted to 16 mm; in the test with Candida albicans [2] it was 19 mm. Moreover, the “diameter of the inhibition zone (DIZ)” value in the test on Pseudomonas aeruginosa is “inactive”. Moreover, the MIC against Staphylococcus aureus [3] and against Candida albicans [4] was 15.6 µg/mL (≈ 40.1 µM) throughout.
On to `COC(=O)[C@H](C)NC(=O)CSC1=C(OC)C(=O)c2ccccc2C1=O`, for which the half-maximal inhibitory concentration (IC50) with HeLa was determined as 39 µM; in the test with SAS, 14 µM. The zone of inhibition at 100 µg/disc with Staphylococcus aureus [1] was determined as 19 mm; with Candida albicans [2] it was 26 mm. Besides, the “diameter of the inhibition zone (DIZ)” value in the test on Pseudomonas aeruginosa was “inactive”. The MIC against Staphylococcus aureus [3] and with Candida albicans [4] was 62.5 µg/mL (≈ 172 µM) each time.
As to `COC(=O)[C@H](CC(C)C)NC(=O)CSC1=C(C)C(=O)c2ccccc2C1=O`, the zone of inhibition at 100 µg/disc was 18 mm in the test with Staphylococcus aureus [1] and 20 mm with Candida albicans [2]. In the test on Pseudomonas aeruginosa, the “diameter of the inhibition zone (DIZ)” value was “inactive”. Moreover, the MIC with Staphylococcus aureus [3] and against Candida albicans [4] was 15.6 µg/mL (≈ 40.1 µM) each time.
As for `COC(=O)[C@H](C)NC(=O)CSC1=C(C)C(=O)c2ccccc2C1=O`, the zone of inhibition at 100 µg/disc is 23 mm in the test on Staphylococcus aureus [1] and 26 mm in the test on Candida albicans [2]. Also, the “diameter of the inhibition zone (DIZ)” value in the test on Pseudomonas aeruginosa was “inactive”. Moreover, the MIC with Staphylococcus aureus [3] and in the test on Candida albicans [4] was 15.6 µg/mL (≈ 44.9 µM) in each case.
As to `COC(=O)[C@H](CC(C)C)NC(=O)CSC1=CC(=O)c2cccc(OC)c2C1=O`, the zone of inhibition at 100 µg/disc in the test with Staphylococcus aureus [1] came out at 11 mm; in the test with Candida albicans [2], 12 mm. The “diameter of the inhibition zone (DIZ)” value in the test on Pseudomonas aeruginosa was “inactive”. Also, the MIC in the test on Staphylococcus aureus [3] and against Candida albicans [4] was 7.8 µg/mL (≈ 19.2 µM) in each case.
Turning to `COC(=O)CNC(=O)CSC1=C(C)C(=O)c2ccccc2C1=O`, the zone of inhibition at 100 µg/disc with Staphylococcus aureus [1] was 23 mm; in the test with Candida albicans [2], 22 mm. Moreover, the “diameter of the inhibition zone (DIZ)” value in the test on Pseudomonas aeruginosa is “inactive”. Besides, the MIC against Staphylococcus aureus [3] and against Candida albicans [4] was 15.6 µg/mL (≈ 46.8 µM) each time.
Take `COC(=O)[C@H](Cc1ccccc1)NC(=O)CSC1=C(OC)C(=O)c2ccccc2C1=O`: in the test with Staphylococcus aureus [1], the zone of inhibition at 100 µg/disc amounted to 14 mm. Also, the “diameter of the inhibition zone (DIZ)” value in the test with Pseudomonas aeruginosa and in the test with Candida albicans [2] was “inactive” throughout. In the test on Staphylococcus aureus [3], this molecule showed an MIC of 62.5 µg/mL (≈ 142 µM).
On to `COC(=O)[C@H](C)NC(=O)CSC1=C(C)C(=O)c2cccc(OC)c2C1=O`, for which the zone of inhibition at 100 µg/disc with Staphylococcus aureus [1] and in the test with Candida albicans [2] was 18 mm throughout. In addition, the “diameter of the inhibition zone (DIZ)” value with Pseudomonas aeruginosa was “inactive”. For the same molecule, the MIC with Staphylococcus aureus [3] and with Candida albicans [4] was 125 µg/mL (≈ 331 µM) in each case.
As for `CC[C@H](C)[C@H](NC(=O)CSC1=C(C)C(=O)c2cccc(OC)c2C1=O)C(=O)OC`, the “diameter of the inhibition zone (DIZ)” value in the test with Staphylococcus aureus [1], with Pseudomonas aeruginosa and with Candida albicans [2] was “inactive” in each case.
Regarding `COC(=O)[C@@H](NC(=O)CSC1=CC(=O)c2cccc(OC)c2C1=O)C(C)C`, the IC50 in the test with HeLa is more than 100 µM; in the test with SAS, 45 µM. The zone of inhibition at 100 µg/disc is 15 mm in the test on Staphylococcus aureus [1] and 12 mm in the test on Candida albicans [2]. For the same molecule, the “diameter of the inhibition zone (DIZ)” value with Pseudomonas aeruginosa is “inactive”. In addition, the MIC against Staphylococcus aureus [3] and against Candida albicans [4] was 15.6 µg/mL (≈ 39.9 µM) each time.
With `COC(=O)[C@@H](NC(=O)CSC1=C(C)C(=O)c2cccc(OC)c2C1=O)C(C)C`, the zone of inhibition at 100 µg/disc in the test with Staphylococcus aureus [1] stood at 12 mm; in the test with Candida albicans [2], 13 mm. Also, in the test on Pseudomonas aeruginosa, the “diameter of the inhibition zone (DIZ)” value was “inactive”. In addition, the MIC against Staphylococcus aureus [3] was 15.6 µg/mL (≈ 38.5 µM); against Candida albicans [4], 7.8 µg/mL (≈ 19.2 µM).
For the molecule `COC(=O)[C@@H](NC(=O)CSC1=C(OC)C(=O)c2ccccc2C1=O)C(C)C`, the IC50 in the test on HeLa is 93.5 µM; in the test with SAS it was 56 µM. The zone of inhibition at 100 µg/disc was determined as 18 mm with Staphylococcus aureus [1] and 20 mm in the test with Candida albicans [2]. The “diameter of the inhibition zone (DIZ)” value with Pseudomonas aeruginosa was “inactive”. Also, the MIC with Staphylococcus aureus [3] and against Candida albicans [4] was 15.6 µg/mL (≈ 39.9 µM) each time.
In the case of `OC(Cn1cncn1)(Cn1cncn1)c1ccc(F)cc1F`, the “diameter of the inhibition zone (DIZ)” value with Staphylococcus aureus [1], with Pseudomonas aeruginosa and in the test on Candida albicans [2] was “inactive” throughout.
In the case of `COC(=O)CCCNC(=O)CSC1=C(C)C(=O)c2cccc(OC)c2C1=O`, the zone of inhibition at 100 µg/disc in the test on Staphylococcus aureus [1] was found to be 20 mm; with Candida albicans [2], 21 mm. In addition, the “diameter of the inhibition zone (DIZ)” value with Pseudomonas aeruginosa was “inactive”. Also, the MIC in the test on Staphylococcus aureus [3] and against Candida albicans [4] was 15.6 µg/mL (≈ 39.9 µM) each time.
For `CN[C@@H]1[C@H](O[C@H]2[C@H](O[C@H]3[C@H](O)[C@@H](O)[C@H](N=C(N)N)[C@@H](O)[C@@H]3N=C(N)N)O[C@@H](C)[C@]2(O)C=O)O[C@@H](CO)[C@H](O)[C@H]1O` [STREPTOMYCIN], the zone of inhibition at 100 µg/disc was determined as 24 mm with Staphylococcus aureus [1] and 13 mm in the test with Pseudomonas aeruginosa (MTCC 201, 24 h, read-out: DIZ). In the test with Candida albicans [2], the “diameter of the inhibition zone (DIZ)” value is “inactive”. The molecule also gave an MIC against Staphylococcus aureus [3] of 3.9 µg/mL (≈ 6.71 µM).
On to `COC(=O)CCCNC(=O)CSC1=C(C)C(=O)c2ccccc2C1=O`, for which the zone of inhibition at 100 µg/disc in the test on Staphylococcus aureus [1] amounted to 13 mm; in the test on Candida albicans [2], 12 mm. Also, the “diameter of the inhibition zone (DIZ)” value with Pseudomonas aeruginosa was “inactive”. Besides, the MIC against Staphylococcus aureus [3] and in the test with Candida albicans [4] was 15.6 µg/mL (≈ 43.2 µM) each time.
As for `COC(=O)CNC(=O)CSC1=C(C)C(=O)c2cccc(OC)c2C1=O`, the figures for the zone of inhibition at 100 µg/disc in the test on Staphylococcus aureus [1] and in the test with Candida albicans [2] were 20 mm and 21 mm, respectively. Moreover, the “diameter of the inhibition zone (DIZ)” value with Pseudomonas aeruginosa is “inactive”. Besides, the MIC against Staphylococcus aureus [3] and against Candida albicans [4] was 125 µg/mL (≈ 344 µM) each time.
For `COC(=O)[C@H](Cc1ccccc1)NC(=O)CSC1=C(C)C(=O)c2ccccc2C1=O`, the zone of inhibition at 100 µg/disc in the test on Staphylococcus aureus [1] was 13 mm; in the test on Candida albicans [2] it was 16 mm. Besides, the “diameter of the inhibition zone (DIZ)” value with Pseudomonas aeruginosa is “inactive”. The MIC against Staphylococcus aureus [3] and against Candida albicans [4] was 15.6 µg/mL (≈ 36.8 µM) throughout.
Turning to `COC(=O)[C@H](C)NC(=O)CSC1=CC(=O)c2cccc(OC)c2C1=O`, the zone of inhibition at 100 µg/disc with Staphylococcus aureus [1] was determined as 15 mm. Also, the “diameter of the inhibition zone (DIZ)” value with Pseudomonas aeruginosa and in the test with Candida albicans [2] was “inactive” each time. The minimum inhibitory concentration (MIC) with Staphylococcus aureus [3] stood at 7.8 µg/mL (≈ 21.5 µM).
Take `O=C1C=CC(=O)c2c(O)cccc21`: the “diameter of the inhibition zone (DIZ)” value in the test on Staphylococcus aureus [1], in the test with Pseudomonas aeruginosa and in the test with Candida albicans [2] was “inactive” throughout.

The IC50 is the midpoint of a concentration-inhibition curve. The term MIC denotes the least concentration at which growth counts as inhibited. Read a low MIC as greater potency.
